Peptide text beside a SMILES is read from it.
Experiments:
[1] = Intrinsic clearance in human microsomes; format: ADME, Microsome
[2] = target: Cytochrome P450 2C9 (Homo sapiens, UniProt P11712); experiment: Inhibition of CYP2C9 (unknown origin); format: ADME
[3] = Intrinsic clearance in rat microsomes; format: ADME, Microsome
[4] = test system: Brain; experiment: Unbound brain volume of distribution in rat at 10 uM; format: ADME, tissue-based; details: in vivo
[5] = Drug recovery in rat brain at 10 uM; format: ADME, tissue-based; details: read-out: Drug recovery
[6] = target: Cytochrome P450 2D6 (Homo sapiens, UniProt P10635); experiment: Inhibition of CYP2D6 (unknown origin); format: ADME
Sequence of Cytochrome P450 2D6 (P10635 whole entry): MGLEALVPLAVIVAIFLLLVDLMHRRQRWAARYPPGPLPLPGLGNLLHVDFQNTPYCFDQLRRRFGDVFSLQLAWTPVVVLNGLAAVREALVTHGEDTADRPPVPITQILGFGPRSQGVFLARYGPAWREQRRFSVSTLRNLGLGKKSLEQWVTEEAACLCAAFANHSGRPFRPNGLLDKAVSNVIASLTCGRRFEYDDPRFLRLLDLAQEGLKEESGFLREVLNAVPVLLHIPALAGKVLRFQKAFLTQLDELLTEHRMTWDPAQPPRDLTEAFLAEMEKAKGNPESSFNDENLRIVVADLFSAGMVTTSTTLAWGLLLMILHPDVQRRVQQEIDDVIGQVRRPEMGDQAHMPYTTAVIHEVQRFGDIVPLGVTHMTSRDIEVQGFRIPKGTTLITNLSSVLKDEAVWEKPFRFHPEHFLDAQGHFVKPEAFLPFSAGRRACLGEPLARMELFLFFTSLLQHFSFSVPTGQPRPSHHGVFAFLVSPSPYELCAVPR

[7] = Fraction unbound in human plasma at 10 uM; format: ADME, cell-free
Outline: (§1)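 Human plasma protein binding was measured by equilibrium dialysis. The read-outs were fraction unbound and mass recovery.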

[8] = target: Cytochrome P450 3A4 (Homo sapiens, UniProt P08684); experiment: Inhibition of CYP3A4 (unknown origin); format: ADME
Sequence of Cytochrome P450 3A4 (P08684 whole entry): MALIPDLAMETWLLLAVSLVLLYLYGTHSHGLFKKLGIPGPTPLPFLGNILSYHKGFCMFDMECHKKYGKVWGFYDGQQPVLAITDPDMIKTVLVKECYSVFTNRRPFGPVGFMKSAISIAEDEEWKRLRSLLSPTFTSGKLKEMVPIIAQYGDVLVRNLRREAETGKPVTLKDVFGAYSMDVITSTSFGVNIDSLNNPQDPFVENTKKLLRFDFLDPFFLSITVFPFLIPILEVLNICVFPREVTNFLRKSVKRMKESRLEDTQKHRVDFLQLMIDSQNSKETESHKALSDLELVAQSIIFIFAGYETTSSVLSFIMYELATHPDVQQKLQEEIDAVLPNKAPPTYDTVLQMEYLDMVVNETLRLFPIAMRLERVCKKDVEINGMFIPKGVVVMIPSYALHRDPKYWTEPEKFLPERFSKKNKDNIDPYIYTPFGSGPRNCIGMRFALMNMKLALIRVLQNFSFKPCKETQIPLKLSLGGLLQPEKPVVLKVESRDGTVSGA

[9] = Efflux ratio of apparent permeability from basolateral to apical side to apical to basolateral side of human Caco2 cells; format: ADME, cell-based; details: Caco-2
Outline: (§2)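 Caco-2 monolayers; apparent permeability coefficients (Papp) calculated from transport rates in the apical-to-basolateral and basolateral-to-apical directions. Efflux ratio is Papp(b–a)/Papp(a–b). Values are given as mean ± SD.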

[10] = Fraction unbound in rat plasma at 10 uM; format: ADME, cell-free
[11] = target: T1, Cytochrome P450 1A2 (Homo sapiens, UniProt P05177); experiment: Inhibition of CYP1A2 (unknown origin); format: ADME
T1 sequence (P05177 whole entry): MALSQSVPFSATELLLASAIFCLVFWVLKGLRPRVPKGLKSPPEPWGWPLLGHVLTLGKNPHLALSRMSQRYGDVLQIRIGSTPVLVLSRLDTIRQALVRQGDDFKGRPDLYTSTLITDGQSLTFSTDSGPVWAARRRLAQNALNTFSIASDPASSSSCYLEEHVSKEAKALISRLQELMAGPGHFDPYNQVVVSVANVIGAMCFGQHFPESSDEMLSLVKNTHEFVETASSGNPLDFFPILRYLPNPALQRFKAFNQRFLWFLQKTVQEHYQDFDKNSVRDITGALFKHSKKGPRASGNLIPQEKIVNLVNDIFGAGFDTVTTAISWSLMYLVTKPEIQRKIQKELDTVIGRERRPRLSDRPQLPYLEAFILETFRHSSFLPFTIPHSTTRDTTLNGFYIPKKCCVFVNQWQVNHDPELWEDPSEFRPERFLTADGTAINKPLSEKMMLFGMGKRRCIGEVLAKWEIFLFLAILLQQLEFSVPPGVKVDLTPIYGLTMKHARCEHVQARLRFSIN

[12] = test system: Hepatocyte; experiment: Intrinsic clearance in rat hepatocytes; format: ADME, cell-based
[13] = Apparent permeability from apical to basolateral side in human Caco2 cells; format: ADME, cell-based; details: Caco-2; outline: as §2
[14] = test system: Plasma; experiment: Drug recovery in human plasma at 10 uM; format: ADME, cell-free; outline: as §1
[15] = Fraction unbound in rat brain at 10 uM; format: ADME, tissue-based
[16] = test system: Plasma; experiment: Drug recovery in rat plasma at 10 uM; format: ADME, cell-free
[17] = in vitro; details: human, Caco-2
[18] = in vitro; details: human, Caco-2; remark: listed apart in the source
[19] = target: T2, Solute carrier family 15 member 1 (Homo sapiens, UniProt P46059); experiment: Drug uptake in CHO-PepT1 cells expressing PepT1 (unknown origin) assessed as transporter mediated uptake at 25 uM; format: ADME, cell-based, Cricetulus griseus; details: chinese hamster, cho-pept1, 25 µM
T2 sequence (P46059 whole entry): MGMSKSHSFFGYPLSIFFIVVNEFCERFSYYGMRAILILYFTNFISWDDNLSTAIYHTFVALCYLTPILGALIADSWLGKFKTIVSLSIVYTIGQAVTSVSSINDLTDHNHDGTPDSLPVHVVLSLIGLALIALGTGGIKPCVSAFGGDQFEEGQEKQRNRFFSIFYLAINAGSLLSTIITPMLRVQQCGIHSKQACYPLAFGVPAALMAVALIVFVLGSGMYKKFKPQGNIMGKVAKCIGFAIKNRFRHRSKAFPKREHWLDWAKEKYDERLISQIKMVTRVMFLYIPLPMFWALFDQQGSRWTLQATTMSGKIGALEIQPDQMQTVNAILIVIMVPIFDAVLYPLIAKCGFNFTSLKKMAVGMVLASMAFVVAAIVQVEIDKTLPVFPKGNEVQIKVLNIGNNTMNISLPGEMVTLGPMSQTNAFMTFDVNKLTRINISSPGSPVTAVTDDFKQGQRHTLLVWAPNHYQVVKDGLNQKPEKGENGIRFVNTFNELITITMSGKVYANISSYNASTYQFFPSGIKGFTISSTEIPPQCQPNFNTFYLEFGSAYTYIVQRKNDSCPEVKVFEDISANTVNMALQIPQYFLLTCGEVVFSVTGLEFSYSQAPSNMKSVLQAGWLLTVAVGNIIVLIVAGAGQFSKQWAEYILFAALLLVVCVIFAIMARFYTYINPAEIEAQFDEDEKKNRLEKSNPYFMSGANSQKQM

[20] = Half life in rat plasma at 25 uM; format: ADME, cell-free
[21] = Drug uptake in CHOK1 cells at 25 uM; format: ADME, cell-based, Cricetulus griseus; details: chinese hamster, cho-k1, 25 µM
[22] = Intrinsic clearance in human liver microsomes at 25 uM; format: ADME; details: read-out: CLH
[23] = in vitro; details: human, Caco-2; remark: listed apart in the source
[24] = Half life in human plasma at 25 uM; format: ADME, cell-free
[25] = test system: PepT1; experiment: in vitro; details: chinese hamster, CHO-PepT1 cells and CHO-K1 cells
[26] = Half life in rat plasma at 100 uM; format: ADME, cell-free
[27] = Intrinsic clearance in human liver microsomes at 100 uM; format: ADME; details: read-out: CLH
[28] = target: T2, Solute carrier family 15 member 1; experiment: Drug uptake in CHO-PepT1 cells expressing PepT1 (unknown origin) assessed as transporter mediated uptake at 100 uM; format: ADME, cell-based, Cricetulus griseus; details: chinese hamster, cho-pept1, 100 µM
Outline: (§3)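 Uptake was measured in CHO-PepT1 cells, which are stably transfected with PepT1, and in CHO-K1 cells as the control. It is expressed as pmol/mg protein/min. […] A PepT1/K1 uptake ratio above 1 was taken to indicate a PepT1 substrate. Values are mean ± SD.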

[29] = Apparent permeability from basolateral to apical side in human Caco2 cells at 100 uM; format: ADME, cell-based; details: Caco-2
Outline: as §2, with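 “Papp(b–a)/Papp(a–b). The test concentration was 100 μM, or 25 μM for poorly soluble compounds after further dilution.” for “Papp(b–a)/Papp(a–b).”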

[30] = Apparent permeability from apical to basolateral side in human Caco2 cells at 100 uM; format: ADME, cell-based; details: Caco-2
Outline: as §2, with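 “Papp(b–a)/Papp(a–b). The test concentration was 100 μM, or 25 μM for poorly soluble compounds after further dilution.” for “Papp(b–a)/Papp(a–b).”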

[31] = Drug uptake in CHOK1 cells at 100 uM; format: ADME, cell-based, Cricetulus griseus; details: chinese hamster, cho-k1, 100 µM; outline: as §3
[32] = Half life in human plasma at 100 uM; format: ADME, cell-free

Sequence of Cytochrome P450 2C9 (P11712 whole entry): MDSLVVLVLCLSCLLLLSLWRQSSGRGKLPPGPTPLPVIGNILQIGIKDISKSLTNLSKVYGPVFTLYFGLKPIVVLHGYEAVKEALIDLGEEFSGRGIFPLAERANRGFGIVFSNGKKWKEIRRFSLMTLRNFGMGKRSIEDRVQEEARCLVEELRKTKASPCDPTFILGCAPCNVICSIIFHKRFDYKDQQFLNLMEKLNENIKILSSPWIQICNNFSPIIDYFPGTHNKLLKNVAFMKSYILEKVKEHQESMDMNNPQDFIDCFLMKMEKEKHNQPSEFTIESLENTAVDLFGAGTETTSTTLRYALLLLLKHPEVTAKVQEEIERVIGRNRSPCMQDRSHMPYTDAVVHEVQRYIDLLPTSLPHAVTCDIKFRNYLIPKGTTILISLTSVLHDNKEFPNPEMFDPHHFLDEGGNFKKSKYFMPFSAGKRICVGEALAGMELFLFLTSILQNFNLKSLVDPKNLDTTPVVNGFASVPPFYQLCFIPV

Row | Structure (SMILES) | Drug recovery [14] | Drug recovery [16] | Papp A→B at 25 µM [17] | Papp B→A at 25 µM [18] | Drug uptake [19] | half-life at 25 µM [20] | Drug uptake [21] | microsomal CLint at 25 µM [22] | half-life at 25 µM [24] | other results
1 | NC(=O)[C@H](Cc1ccccc1)NC(=O)OCc1ccccc1 | > 65% | > 70% | – | – | – | – | – | – | – | microsomal CLint [1]: 22.6 µL/min/mg; INH [2]: > 20 µM; microsomal CLint [3]: 21.2 µL/min/mg; Vdu [4]: 6 mL/g; recovery at 10 µM [5]: > 95%; INH [6]: > 20 µM; fraction unbound at 10 µM [7]: 0.19; INH [8]: > 20 µM; efflux ratio [9]: 1; fraction unbound at 10 µM [10]: 0.18; INH [11]: > 20 µM; CLH [12]: 39.4 µL/min/mg; Papp A→B [13]: 31 ×10⁻⁶ cm/s; fraction unbound at 10 µM [15]: 0.17
2 | NC(=O)[C@@H]1[C@H](c2ccccc2)CCN1C(=O)[C@@H](N)Cc1ccccc1 | > 95% | > 95% | – | – | – | – | – | – | – | Vdu [4]: 3.4 mL/g; recovery at 10 µM [5]: > 95%
3 | N#CNC(=O)[C@H](Cc1ccccc1)NC(=O)OCc1ccccc1 | – | – | 52 ×10⁻⁶ cm/s | 62 ×10⁻⁶ cm/s | 4 pmol/min/mg | 8.7 h | 4 pmol/min/mg | 11 µL/min/mg | 6.6 h | efflux ratio at 25 µM [23]: 1.2; uptake ratio at 25 µM [25]: 1
4 | CS(=O)(=O)NC(=O)[C@H](Cc1ccccc1)NC(=O)OCc1ccccc1 | – | – | – | – | – | – | – | – | – | half-life at 100 µM [26]: 6.9 h; microsomal CLint at 100 µM [27]: 17 µL/min/mg; Drug uptake [28]: 90 pmol/min/mg; Papp B→A at 100 µM [29]: 3 ×10⁻⁶ cm/s; Papp A→B at 100 µM [30]: 6 ×10⁻⁶ cm/s; Drug uptake [31]: 77 pmol/min/mg; half-life at 100 µM [32]: 26.7 h
5 | O=C(N[C@@H](Cc1ccccc1)C(=O)NO)OCc1ccccc1 | – | – | 60 ×10⁻⁶ cm/s | 45 ×10⁻⁶ cm/s | 5 pmol/min/mg | 0.06 h | 4 pmol/min/mg | 23 µL/min/mg | 7.9 h | –
6 | O=C(N[C@@H](Cc1ccccc1)C(=O)NNC(=O)c1ccccc1)OCc1ccccc1 | – | – | 11 ×10⁻⁶ cm/s | 14 ×10⁻⁶ cm/s | 127 pmol/min/mg | 0.31 h | 156 pmol/min/mg | 65 µL/min/mg | 9.9 h | efflux ratio at 25 µM [23]: 1.3; uptake ratio at 25 µM [25]: 0.8
7 | O=C(N[C@@H](Cc1ccccc1)c1nnc(-c2ccccc2)o1)OCc1ccccc1 | – | – | – | – | 1082 pmol/min/mg | 8.7 h | 1128 pmol/min/mg | 287 µL/min/mg | 11.2 h | –
8 | NC(=O)[C@H](Cc1ccccc1)NC(=O)[C@@H](N)Cc1ccccc1 (H-Phe-Phe-NH2) | 22% | 1% | – | – | – | – | – | – | – | microsomal CLint [1]: 97.3 µL/min/mg; microsomal CLint [3]: 103 µL/min/mg

Source: ChEMBL document CHEMBL3351280, “Exploration and pharmacokinetic profiling of phenylalanine based carbamates as novel substance p 1-7 analogues” (ACS Med Chem Lett, 2014)
